The sample as a whole holds a higher share of hits than the screen did.
CHOP UPR activ: activators of apoptotic arm of unfolded protein response (CHOP). CHO-CHOP luciferase reporter, UPR activation, luminescence; percent of tunicamycin response over DMSO baseline. activation, % at 10 µM. actives 0.34% (n = 330,000). AID 449763;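 active = at 10 µM dose, activation of 40% or more, normalized to positive control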
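Test system: CHO CHOP reporter cells. Input: 500 CHO-CHOP cells per well. Medium: F12 with 10% FBS. Technique: luciferase luminescence. Measure: percent activation relative to tunicamycin control. Dosing: 10 µM compound, 0.5% DMSO. Timing: 16-18 h cell attachment, then 6 h compound exposure, 37 °C.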
FXN GAA850 act: activators of GAA850 frataxin (FXN) promoter; HEK293 lucGAA850 FXN promoter luciferase reporter, 24 h; percent of 10 µM SAHA response; actives 0.56% (n = 360,000); activation, % at 6 µM;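 active = activation above the average of all compounds screened plus 3 SD, cutoff fixed separately per campaign, cut at about 7.5% in these data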
UPR XBP1 act: activators of adaptive arm of unfolded protein response (XBP1); CHO-XBP1 luciferase reporter, IRE1-XBP1 UPR activation, luminescence; percent of tunicamycin response, DMSO as zero; activation, % at 20 µM; actives 0.33% (n = 330,000); AID 463104;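 active = versus positive control, 20 µM dose yields 30% or more activation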
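incubation = overnight seeding at 37 °C, 6 h compound treatment at 37 °C | assay system = CHO-XBP1 cells stably carrying IRE1-XBP1-driven luciferase reporter | input = 1000 cells per well | detection = luciferase luminescence | dosing = single point, 20 µM final compound, 1% DMSO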
CHOP inhibitor: blocks CHOP induction under ER stress. CHO-K1 CHOP-promoter luciferase, tunicamycin-induced, 15-18 h. inhibition, % at 10 µM. actives 3.8% (n = 220,000). AID 2732;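 active = compounds that reduced the stress-induced luciferase reporter signal by more than about 70% of percent inhibition, limit read from the data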
CHOP confirm: confirmation of CHOP induction inhibitors; shares compounds with CHOP inhibitor; CHO-CHOP promoter luciferase reporter, tunicamycin-induced, luminescence; inhibition, % at 10 µM; actives 45% (n = 2,100); AID 504437;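 active = mean of three repeat readings of reporter signal inhibition above a set limit, cut at about 70% in these data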
UPR CHOP confirm: apoptotic UPR (CHOP) activation, confirmed | shares compounds with CHOP UPR activ | CHO-CHOP cells, CHOP-luciferase reporter luminescence; percent of tunicamycin response, DMSO as zero | activation, % at 10 µM | actives 64% (n = 1,000); in the data active = activation above about 33%
UPR XBP1 confirm: adaptive UPR (XBP1) activation, confirmed; shares compounds with UPR XBP1 act; CHO-XBP1 IRE1-XBP1 luciferase reporter, luminescence; activation, % at 20 µM; actives 63% (n = 1,000); AID 485299;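 active = reporter signal at least 30% of the positive control's activation in two or more of four replicate wells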
GAA30 FXN cntr: GAA30 FXN promoter activation counter-screen | activation, % at 6 µM | AID 588350 | HEK293 lucGAA30 FXN promoter luciferase, 24 h; DMSO = 0%, 5 µM ipriflavone = 100% | actives 66% (n = 1,900) | shares compounds with FXN GAA850 act;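 active = mean activation above the mean of solvent-only control wells plus 3 SD, cut at about 22% in these data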;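 also: counterscreen of GAA850 promoter hits where activity marks nonselective or luminescence artifacts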
FXN GAA850 conf: confirmation of GAA850 frataxin (FXN) promoter activators; shares compounds with FXN GAA850 act; HEK293 lucGAA850 FXN promoter luciferase reporter, 24 h; 100% = activation by SAHA; activation, % at 6 µM; actives 86% (n = 1,900); AID 588351;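 active = mean activation above a set limit taken from the primary screen, cut at about 8% in these data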
Hits are given with their value; - = inactive; . = no result given.

SMILES	CHOP UPR activ	FXN GAA850 act	UPR XBP1 act	CHOP inhibitor	CHOP confirm	GAA30 FXN cntr	FXN GAA850 conf	others
CC(O)(c1ccccc1)c1nc(-c2cccc(C#N)c2)cs1 (configuration not stated)	.	-	.	.	.	.	.
CS(=O)(=O)c1nc(-c2ccc(F)cc2)cc(C(F)(F)F)n1	.	39	.	106	110	23	71
CCCNC(=O)C1(C)CCN(C(=O)c2cc(F)cc(F)c2)C1 (configuration not stated)	.	-	.	.	.	.	.
CC(C)Nc1oc(-c2cccc3ccccc23)nc1C#N	-	8.6	-	100	-	97	36
CC(=O)NCc1ccc(C(=O)CCl)cc1	112.9	-	-	106.2	-	.	.	UPR CHOP confirm=-
CCc1nnc(NC(=O)CSc2nnc(-c3ccccc3O)o2)s1	-	-	-	-	.	.	.
COC(=O)/C(=C1/Oc2cc(C)oc(=O)c2S1)C(F)(F)F	-	13	-	111	112	-	24
Clc1ccc(OCCn2cnc3ccccc32)cc1	-	-	-	-	.	.	.
Cc1nc(SCC(=O)Nc2ccc(F)cc2)c(C#N)c(C)c1CC(=O)c1ccc(Br)cc1	57.0	-	97.5	103.0	96.8	.	.	UPR CHOP confirm=34.9;UPR XBP1 confirm=67.8
CC(C)N=c1scc(-c2ccco2)n1/N=C/c1ccc(O)c(O)c1	159	12	-	100	-	68	42	UPR CHOP confirm=127
Cc1cc(C)c(C(CC(=O)c2cccs2)C(C#N)C#N)c(C)c1 (configuration not stated)	47	9.0	-	103	-	100	61	UPR CHOP confirm=95
CCOC(=O)c1c(C)[nH]c(C(=O)OCC(=O)Nc2cccnc2Cl)c1C	-	-	-	.	.	.	.
Cc1ccc(NCC(=O)N/N=C\C(Br)=C\c2ccccc2)cc1	-	13	-	110	-	-	11
CC(NC(=O)/C(C#N)=C/c1ccco1)c1ccccc1 (configuration not stated)	-	-	-	-	.	.	.
CCCCC(=O)/C=C/n1c(=S)oc2ccccc21	120	8.5	-	108	-	-	23	UPR CHOP confirm=-
N#C/C(N=Nc1ccccc1O)=N\Nc1ccccc1O	-	-	-	.	.	.	.
CCOc1cc(/C=C2/C(=O)ON=C2C)ccc1OCc1ccccc1F	112.0	-	-	98.9	111.7	.	.	UPR CHOP confirm=67.5
CCOCCCNC(=O)/C(C#N)=C/c1ccc([N+](=O)[O-])o1	-	11	-	107	-	-	-
Cc1cc(C)cc(CC(=O)N2CCC2(C)C(=O)NS(=O)(=O)Cc2ccccc2)c1 (configuration not stated)	.	-	.	.	.	.	.
C[C@@H]1CCCCO[C@H](CN(C)C(=O)Cc2ccccc2)[C@@H](C)CN([C@H](C)CO)C(=O)c2cc(NC(=O)Nc3ccccc3)ccc2O1	.	-	.	.	.	.	.
COc1cc(/C=N/NC(=O)c2cccc([N+](=O)[O-])c2)ccc1OCc1ccccc1	-	-	-	-	.	.	.
CCN(CC)c1ncnc2c1ncn2[C@H]1CN(Cc2cc(OC)c(OC)c(OC)c2)C[C@@H](CO)O1	.	-	.	.	.	.	.
Cc1ccc(-n2c(C)nc3c(cnn3-c3ccc(F)cc3)c2=O)cc1	-	-	-	-	.	.	.
CS(=O)(=O)c1ccc(S(=O)CC(=O)OCc2ccccc2)c([N+](=O)[O-])c1 (configuration not stated)	.	95	.	107	128	-	-
Cc1ccc(-n2ncc(Cl)c2C(=O)NCc2ccccc2)cc1	-	-	-	.	.	.	.
SMILES	CHOP UPR activ	FXN GAA850 act	UPR XBP1 act	CHOP inhibitor	CHOP confirm	GAA30 FXN cntr	FXN GAA850 conf	others
COc1cc(C(=O)O/N=C2\C=CC(=O)C(C)=C2)cc(OC)c1OC	-	9.2	-	108	99	35	19
COc1ccc(-c2cc(C(F)(F)F)nc(S(=O)(=O)CCCC(=O)Nc3cccnc3Cl)n2)cc1OC	.	8.7	.	100	-	54	52
O=C(Cc1ccccc1)Nc1cccc(N2C(=O)C=CC2=O)c1	.	9.0	.	109	132	-	-
C=CCOc1ccc2c(c1)C(=NO)c1cc(OCC=C)ccc1-2	-	8.0	-	104	-	32	20
CCNC(=O)C1(C)CCN(C(=O)c2cc(OC)c(OC)c(OC)c2)C1 (configuration not stated)	.	-	.	.	.	.	.
O=C1COc2ccc(C(=O)CCl)cc2N1	148	9.8	-	101	-	202	-	UPR CHOP confirm=-
Cc1cc(SCC(=O)N(CC(C)C)c2c(N)n(CC(C)C)c(=O)[nH]c2=O)nc2ccccc12	-	-	-	.	.	.	.
Nn1c(-c2ccc(F)cc2)nc2ccccc2c1=O	-	-	-	.	.	.	.
O=C1Nc2ccc(Br)cc2/C1=C/C(=O)c1ccc2c(c1)OCO2	-	11	-	107	-	-	9.9
COc1cc(OC)c(OC)cc1/C=N/Nc1ncnc2c1[nH]c1ccccc12	-	7.9	-	104	72	-	18
Cc1oc(=O)c(NC(=O)c2ccc(Cl)cc2)cc1C(=O)c1ccccc1	-	12	-	106	-	-	8.9
CC(C)c1ccc2c(c1)C1(NN=C(c3ccccc3)S1)C(=O)N2 (configuration not stated)	-	7.9	-	105	106	-	-
Cc1cccnc1C(NC(=O)C1CCN(Cc2cn(C)c3ccccc23)CC1)c1ccc(Cl)cc1 (configuration not stated)	.	-	.	.	.	.	.
COCC(=O)Nc1nc2ccc(C)cc2s1	-	-	-	-	.	.	.
Cc1nc([N+](=O)[O-])c(Br)n1CC(=O)c1ccc2ccccc2c1	144	24	-	103	-	328	118	UPR CHOP confirm=104
CCOCCN1CCN(c2c(CC)c(C)nc3cc(-c4cc(OC)cc(OC)c4)nn23)CC1	-	-	-	-	.	.	.
Cn1c(Cc2ccccc2)nc(=O)c2ccccc21	.	-	.	.	.	.	.
Cc1cc(Br)c2c(c1)/C(=C/C(=O)c1cccs1)C(=O)N2	-	9.7	-	99	80	-	22
Cc1ccc(Sc2c(O)c3ccccc3n(C)c2=O)cc1	.	-	.	-	.	.	.
COc1ccc(CCn2c(C3CCCCC3)nc3c(c(=O)c4ccccc4n3C)c2=O)cc1	-	-	33.9	100.2	-	.	.	UPR XBP1 confirm=81.7
Cc1nc([N+](=O)[O-])c(Br)n1CC(=O)c1ccccc1	-	-	-	-	.	.	.
Cc1cccc(NC(=O)CC(=O)Nc2cccc(C)c2)c1	-	-	-	.	.	.	.
CCc1cc2c(C)ccc(C)c2nc1SCC(=O)Nc1c[nH]c(=O)[nH]c1=O	-	-	51.7	100.6	-	.	.	UPR XBP1 confirm=37.1
CNc1cncc(-c2ccc(OC)cc2OC)n1	.	-	.	.	.	.	.
